Test [1] can be described thus: inhibitors of TNFa-induced NFkB p65 translocation, primary screen, imaging, HUVEC, MLSMR starter and 10KST1 sets (AID 438;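 active = inhibition above 20% together with a positive visual image hit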;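 also: compound added about 3h40 before a 20 min TNFalpha stimulation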;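 as to inhibition: signal is the nuclear over cytoplasmic p65 intensity ratio per well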). The following applies: HUVEC TNFa-induced p65 nuclear translocation; cell count: measured here: nuclei count (cytotoxicity indicator), at 2.08 µM; inhibition: at 2 µM, stronger effect = higher value, 0% TNFa-plus-vehicle, 100% no-TNFa wells.
Test [2] in a line: inhibitors of E-selectin induction by TNFa, primary screen, imaging, HUVEC, immunofluorescence, MLSMR starter and 10KST1 sets (AID 487;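 active = visually confirmed hit in the image check and inhibition above 20%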;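 as to inhibition: signal is fraction of cell area covered by stained E-selectin grains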;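 as to nuclei count: 100% = median nuclei count of all wells on the same plate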). Particulars: HUVEC TNFalpha-induced E-selectin immunofluorescence imaging, at 2 µM; inhibition: stronger effect = higher value; nuclei count: measured here: cell number, toxicity.
Test [3] is described as follows: DUSP6 inhibitors restoring Erk phosphorylation by chemical complementation, primary imaging in DUSP6-transfected HeLa (AID 609;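 active = compounds giving at least 50% inhibition in the cell-based MKP-3 phosphatase rescue imaging test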;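 as to inhibition: phospho-Erk level distribution per well compared with pooled transfected vehicle control wells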). Particulars: HeLa MKP-3 transfected, phospho-Erk imaging KS statistic, at 10 µM, cells stimulated with TPA for 15 min.
The target of test [4] is Dual specificity protein phosphatase 6 (Homo sapiens) (UniProt Q16828). The test is described as above. The following applies: HeLa MKP-3 transfected, phospho-Erk imaging KS statistic; at 10 µM; stronger effect = higher value; cells stimulated with TPA for 15 min.
Test [5] deals with Voltage-gated potassium channel subunit beta-2 (Rattus norvegicus) (UniProt P62483). As to the kind of experiment: KvBeta enzyme negative modulators, primary screen, biochemical, NADPH fluorescence (AID 622;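 active = fluorescence slope higher than the sample average by over 3 SD, cut at about -0.22 in these data, passing the limit was not always enough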;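 also: slope of raw intensity against log time taken from 70 to 1610 s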). The following applies: recombinant KvBeta, 4-cyanobenzaldehyde reduction, at 10 µM, stronger effect = higher value.
For test [6] the target is unchanged. Put plainly: KvBeta positive modulators, primary screen, biochemical, NADPH fluorescence (AID 623;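 active = NADPH fluorescence slope more negative than the mean of all samples by about 3 SD, 99.7% confidence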;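 also: fluorescence intensity change per second fitted from 20 to 320 s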). The following applies: Recombinant KvBeta, NADPH fluorescence decrease slope, 10 min; at 10 µM; stronger effect = lower value.
Test [7] deals with Alpha-2C adrenergic receptor (Homo sapiens) (UniProt P18825). Put plainly: modulators of alpha2C/GIRK thallium flux, primary screen, cell-based, HEK293 alpha2C/GIRK1/2 (AID 624;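 active = fluorescence slope after compound addition differing from the mean of all screened samples at 99.7% confidence, in either direction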;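 also: slope of fluorescence ratio to pre-addition baseline per second over 15 to 24 s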). The following applies: thallium flux BTC fluorescence, at 10 µM, actives lie on both sides.
Test [8] can be described thus: inhibitors of larval lipid processing in zebrafish, primary screen, whole organism, PED6 fluorescence, gall bladder and intestine (AID 686;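 active = a full or partial loss of lipid-probe fluorescence in the fish gall bladder, intestine or both, judged by eye; inactive = no fluorescence loss, or compound toxic to the fish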;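 also: larvae 5 to 7 days old with five fish per well; signal comes from phospholipase A2 cleavage of quenched PED6 carried via bile; overnight exposure to compound and PED6 before scoring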). The following applies: Zebrafish larvae PED6 lipid processing, fluorescence scoring; screened at 20 µM (by protocol). In outline: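 Also added: quenched phospholipase substrate PED6, 100 nM final, ingested by larvae; System: zebrafish larvae, 5-7 d; Quantity: 5 larvae per well; Compound: 20 µM single dose; Schedule: overnight compound and PED6 incubation; Read-out: visual per-well fluorescence inhibition score; Measured by: By-eye fluorescence microscopy; Medium: E3.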

The nature of test [9]: inhibitors of Chlamydomonas gravitaxis, primary screen, whole organism, Chlamydomonas reinhardtii, WT vs cilia-less mutant, absorbance, 96-well (AID 463189).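 Also: 0% = wild type cc124 cells in DMSO and 100% = ciliumless bld1 mutant cells.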 Particulars: OD600 absorbance, 2 days, at 10 µM, stronger effect = higher value.
The mark [10] stands for this setting: measured here: cell density z-score.
Where [11] appears, read: measured here: nuclear c-Myc green intensity z-score.
The mark [12] stands for this setting: measured here: nuclear pErk red intensity z-score, stronger effect = higher value.

Activity calls are given as the source filed them.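 The calls were made as follows, unless noted: active = inhibition at or above 50% relative to wild type and mutant plate controls; inactive = inhibition below 50%.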

Chain of Alpha-2C adrenergic receptor (Homo sapiens) (P18825 whole entry, looked up): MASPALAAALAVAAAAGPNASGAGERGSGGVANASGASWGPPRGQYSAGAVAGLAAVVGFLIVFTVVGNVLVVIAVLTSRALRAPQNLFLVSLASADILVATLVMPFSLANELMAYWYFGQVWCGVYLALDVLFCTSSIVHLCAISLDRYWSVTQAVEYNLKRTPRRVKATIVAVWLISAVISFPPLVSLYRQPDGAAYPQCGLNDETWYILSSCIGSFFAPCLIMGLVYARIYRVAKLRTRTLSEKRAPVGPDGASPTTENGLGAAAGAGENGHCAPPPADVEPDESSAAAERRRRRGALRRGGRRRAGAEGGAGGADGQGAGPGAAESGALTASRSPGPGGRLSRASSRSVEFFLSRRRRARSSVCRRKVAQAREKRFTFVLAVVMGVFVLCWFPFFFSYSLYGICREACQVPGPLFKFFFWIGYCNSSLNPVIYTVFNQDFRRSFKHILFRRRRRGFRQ
Chain of Voltage-gated potassium channel subunit beta-2 (Rattus norvegicus) (P62483 whole entry, looked up): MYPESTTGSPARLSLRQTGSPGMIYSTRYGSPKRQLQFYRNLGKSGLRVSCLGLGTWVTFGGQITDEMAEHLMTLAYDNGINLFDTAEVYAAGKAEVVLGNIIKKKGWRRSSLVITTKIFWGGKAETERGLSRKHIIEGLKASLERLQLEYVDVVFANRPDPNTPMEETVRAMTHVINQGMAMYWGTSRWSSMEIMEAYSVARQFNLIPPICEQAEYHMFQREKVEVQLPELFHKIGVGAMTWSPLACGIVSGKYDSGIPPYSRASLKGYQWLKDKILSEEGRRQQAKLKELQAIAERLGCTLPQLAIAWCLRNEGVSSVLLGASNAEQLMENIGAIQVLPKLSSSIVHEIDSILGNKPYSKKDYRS
Chain of Dual specificity protein phosphatase 6 (Homo sapiens) (Q16828 whole entry, looked up): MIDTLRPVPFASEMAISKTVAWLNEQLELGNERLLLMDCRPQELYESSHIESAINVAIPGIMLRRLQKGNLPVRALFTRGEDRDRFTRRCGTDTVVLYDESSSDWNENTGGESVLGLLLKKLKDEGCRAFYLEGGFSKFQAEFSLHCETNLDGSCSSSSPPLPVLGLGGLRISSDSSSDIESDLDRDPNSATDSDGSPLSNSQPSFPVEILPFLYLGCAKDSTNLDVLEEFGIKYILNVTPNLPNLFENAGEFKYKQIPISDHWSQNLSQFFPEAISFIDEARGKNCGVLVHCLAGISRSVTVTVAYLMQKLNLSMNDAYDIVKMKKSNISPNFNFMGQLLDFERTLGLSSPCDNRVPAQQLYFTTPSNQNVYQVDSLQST

Regarding `COc1ccc(C2=CC(c3cccc(OC)c3)n3nnnc3N2)cc1` (stereo unspecified), in test [1], the cell count was determined as 539. Further, the inhibition in test [1] was -14.8% (inactive); in test [2] it was -119% (inactive); in test [4] it was 13.7% (inactive); in test [9], 6.7% (inactive). The nuclei count in test [2] turned out to be 145%. Further, the z-score in test [3] (setting [10]) is 2.98; in [3] (setting [11]) it was -1.71; in test [3] (setting [12]), -0.495. Besides, the fluorescence slope in test [5] is -0.474 (inactive). Also, the NADPH fluorescence slope in test [6] is -6.4e-05 (inactive). The slope in test [7] is 0.00383 (inactive). Besides, the compound was called inactive in test [8].

Turning to `CCOC(=O)c1c(C)n(C)c2ccc(OC)c(NC(=O)c3cccs3)c12`, the cell count in test [1] is 361. Also, the inhibition was -4.3% (inactive) in test [1], -0.3% (inactive) in test [2], -4.59% (inactive) in test [4] and -6.67% (inactive) in test [9]. This compound also gave a nuclei count in test [2] of 151%. Moreover, the z-score in test [3] (setting [10]) was -1.28; in [3] (setting [11]), 0.0285; in test [3] (setting [12]) it was 0.397. Also, the fluorescence slope in test [5] was -0.424 (inactive). Further, the NADPH fluorescence slope in test [6] is -0.00012 (inactive). Further, the slope in test [7] is 0.00568 (inactive). In addition, in test [8], the outcome was inactive.

For `COc1ccc(Oc2nc3c(c(=O)n(C)c(=O)n3C)n2Cc2cccc(OC)c2)cc1`, the cell count in [1] was 468. In addition, the inhibition in test [1] was -1.9% (inactive); in [2], -260% (inactive); in test [4] it was 26% (inactive); in test [9], 31.4% (inactive). For the same compound, the nuclei count in [2] stood at 162%. Moreover, the z-score was 1.97 in test [3] (setting [10]), -0.65 in test [3] (setting [11]) and -2.21 in test [3] (setting [12]). Besides, the fluorescence slope in test [5] is -0.295 (inactive). In addition, in test [6], the NADPH fluorescence slope is -1.2e-05 (inactive). In addition, the slope in [7] was 0.00507 (inactive). Also, the compound was called inactive in test [8].

For `Cc1ccc(SCc2nnc(N)s2)cc1`, the cell count in test [1] turned out to be 580. Further, the inhibition was -16.4% (inactive) in test [1], 29.9% (inactive) in [2], -15% (inactive) in [4] and 7.17% (inactive) in [9]. This compound gave a nuclei count in [2] of 161%. Besides, the results for the z-score in test [3] (setting [10]), in test [3] (setting [11]) and in [3] (setting [12]) were -0.876, -0.003 and 0.564, respectively. For the same compound, the fluorescence slope in [5] is -0.396 (inactive). For the same compound, the NADPH fluorescence slope in test [6] was -5.4e-05 (inactive). For the same compound, the slope in test [7] was 0.00821 (inactive). The compound was called inactive in test [8].

On to `CN(Cc1c(O)ccc2c1oc(=O)c1ccccc12)C1CCCCC1`, for which the cell count in test [1] was 585. Moreover, the inhibition in test [1] was -2.8% (inactive); in [2], 6.7% (inactive); in test [4] it was -4.27% (inactive); in test [9] it was 3.79% (inactive). In test [2], the nuclei count was determined as 172%. Also, the results for the z-score in test [3] (setting [10]), in [3] (setting [11]) and in [3] (setting [12]) were 0.636, 0.684 and 0.214, respectively. Also, in [5], the fluorescence slope is -0.348 (inactive). The NADPH fluorescence slope in test [6] is -7e-05 (inactive). Also, in test [7], the slope was 0.00514 (inactive). Also, the compound was called inactive in test [8].

As to `OC1(c2cccc(C(F)(F)F)c2)CCN(c2ncnc3c2[nH]c2ccccc23)CC1`, in [1], the cell count was found to be 447. Further, the inhibition is -2.9% (inactive) in [1], -95% (inactive) in test [2], 34.7% (inactive) in [4] and 19.3% (inactive) in test [9]. Also, the nuclei count in test [2] was found to be 165%. For the same compound, the values for the z-score in test [3] (setting [10]), in test [3] (setting [11]) and in [3] (setting [12]) were -0.506, 1.11 and -2.96, respectively. Also, the fluorescence slope in test [5] is -0.454 (inactive). For the same compound, the NADPH fluorescence slope in [6] is -5.6e-05 (inactive). The slope in [7] was 0.0037 (inactive). For the same compound, the outcome in test [8] was inactive.

Turning to `C=CCNC(=O)C(C#N)c1nc2ccccc2nc1N1CCCCCC1` (stereo unspecified), in [1], the cell count was 537. Also, the inhibition in test [1] is -1.4% (inactive); in [2], -190% (inactive); in [4], 15% (inactive); in test [9] it was 10.7% (inactive). Besides, in test [2], the nuclei count was 178%. The z-score in test [3] (setting [10]) was -1.46; in [3] (setting [11]) it was 1.13; in test [3] (setting [12]) it was 1.59. The fluorescence slope in test [5] is -0.302 (inactive). For the same compound, the NADPH fluorescence slope in test [6] is -1.1e-05 (inactive). For the same compound, in test [7], the slope is -0.000734 (inactive). Further, the compound was classed as inactive in test [8].

By inhibition is commonly meant the relative decrease from the control value, in per cent.
